In ChEMBL document CHEMBL1123476, “Synthesis of congeners and prodrugs of the benzene maleimide photoadduct mitindomide as potential antitumor agents. 2” (J Med Chem, 1986):
“And” between values parts separate entries of the source, which are not always exact repeats. Equal values may be shown once.

What was measured:
P388 [1] = experiment: (§1) Antitumor activity in P-388 lymphocytic leukemia system at 200 mg/kg dose levels per injection.; format: functional, Mus musculus
Summary of the method: (§2)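 P-388 leukemia in animals, Q01D×09 schedule: dose given daily for 9 days, in mg/kg per injection. Read-outs are survivors on day 4 (live/total animals), body-weight difference test minus control (g), and % T/C (median lifetime of treated ÷ median lifetime of controls × 100). Some compounds were tested in independent runs at different times.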

P388 [2] = experiment: (§3) Antitumor activity in P-388 lymphocytic leukemia system at 100 mg/kg dose levels per injection.; format: functional, Mus musculus; summary of the method: as §2
P388 [3] = experiment: (§4) Antitumor activity in P-388 lymphocytic leukemia system at 50 mg/kg dose levels per injection.; format: functional, Mus musculus; summary of the method: as §2
P388 [4] = experiment: Compound was tested for antitumor activity in P-388 lymphocytic leukemia system at 200 mg/kg dose levels per injection.; format: functional, organism-based; design: dose 200 mg/kg; settings: Mus musculus
Summary of the method: (§5)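 P-388 leukemia in vivo, dosed Q01D×09 (one injection daily for 9 days, mg/kg per injection). Activity is %T/C, the median lifetime of treated animals divided by that of controls, ×100. Live animals on day 4 were counted against the total (survivors day 4). Repeat tests were done independently at different times.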

P388 [5] = experiment: as §4; format: functional, Mus musculus; summary of the method: as §5; remark: listed apart in the source
P388 [6] = experiment: Antitumor activity in P-388 lymphocytic leukemia system at 25 mg/kg dose levels per injection.; format: functional, Mus musculus; summary of the method: as §2
P388 [7] = experiment: Compound was tested for antitumor activity in P-388 lymphocytic leukemia system at 200 mg/kg dose levels per injection; 0/6; format: functional, Mus musculus; summary of the method: as §2
P388 [8] = experiment: as §3; format: functional, Mus musculus; summary of the method: as §5; remark: listed apart in the source
P388 [9] = experiment: Antitumor activity in P-388 lymphocytic leukemia system at 25 mg/kg dose levels per injection; format: functional, Mus musculus; summary of the method: as §5
[10] = Solubility was determined; INS= less than 0.1; format: physicochemical
P388 [11] = experiment: Compound was tested for antitumor activity in P-388 lymphocytic leukemia system at 200 mg/kg dose levels per injection; format: functional, Mus musculus; summary of the method: as §5
P388 [12] = experiment: Compound was tested for antitumor activity in P-388 lymphocytic leukemia system at 400 mg/kg dose levels per injection; 6/6; format: functional, Mus musculus; summary of the method: as §2
P388 [13] = experiment: Compound was tested for antitumor activity in P-388 lymphocytic leukemia system at 400 mg/kg dose levels per injection; format: functional, Mus musculus; summary of the method: as §5
P388 [14] = experiment: as §1; format: functional, Mus musculus; summary of the method: as §5; remark: listed apart in the source
P388 [15] = experiment: Compound was tested for antitumor activity in P-388 lymphocytic leukemia system at 25 mg/kg dose levels per injection; format: functional, Mus musculus; summary of the method: as §5
P388 [16] = experiment: Compound was tested for antitumor activity in P-388 lymphocytic leukemia system at 25 mg/kg dose levels per injection; 6/6; format: functional, Mus musculus; summary of the method: as §2
P388 [17] = experiment: Compound was tested for antitumor activity in P-388 lymphocytic leukemia system at 200 mg/kg dose levels per injection; 5/6; format: functional, Mus musculus; summary of the method: as §2
P388 [18] = experiment: Antitumor activity in P-388 lymphocytic leukemia system and the difference in body weight was calculated at 200 mg/kg dose levels per injection.; format: functional, Mus musculus; settings: 200 mg/kg
P388 [19] = experiment: Antitumor activity in P-388 lymphocytic leukemia system and the difference in body weight calculated at 100 mg/kg dose levels per injection.; format: functional, Mus musculus; settings: 100 mg/kg
[20] = Solubility was determined; format: physicochemical
P388 [21] = experiment: Antitumor activity in P-388 lymphocytic leukemia system and the difference in body weight was calculated at 50 mg/kg dose levels per injection.; format: functional, Mus musculus
P388 [22] = experiment: Compound was tested for antitumor activity in P-388 lymphocytic leukemia system. at 200 mg/kg dose levels per injection; Toxic; format: functional, organism-based; design: dose 200 mg/kg; settings: Mus musculus; summary of the method: as §5
P388 [23] = experiment: Compound was tested for antitumor activity in P-388 lymphocytic leukemia system at 166.7 mg/kg dose levels per injection; Toxic; format: functional, organism-based; design: dose 166.7 mg/kg; settings: Mus musculus; summary of the method: as §5
P388 [24] = experiment: Compound was tested for antitumor activity in P-388 lymphocytic leukemia system at 400 mg/kg dose levels per injection; Toxic; format: functional, organism-based; design: dose 400 mg/kg; settings: Mus musculus; summary of the method: as §5
P388 [25] = experiment: Compound was tested for antitumor activity in P-388 lymphocytic leukemia system at 400 mg/kg dose levels per injection; 3/6; format: functional, Mus musculus; summary of the method: as §2
P388 [26] = experiment: Compound was tested for antitumor activity in P-388 lymphocytic leukemia system and the difference in body weight was calculated at 400 mg/kg dose levels per injection; format: functional, Mus musculus
P388 [27] = experiment: Compound was tested for antitumor activity in P-388 lymphocytic leukemia system. at 400 mg/kg dose levels per injection; format: functional, Mus musculus; summary of the method: as §5
P388 [28] = experiment: Compound was tested for antitumor activity in P-388 lymphocytic leukemia system at 100 mg/kg dose levels per injection; 5/6; format: functional, Mus musculus; summary of the method: as §2
P388 [29] = experiment: Compound was tested for antitumor activity in P-388 lymphocytic leukemia system. at 400 mg/kg dose levels per injection; Toxic; format: functional, organism-based; design: dose 400 mg/kg; settings: Mus musculus; summary of the method: as §5
P388 [30] = experiment: Antitumor activity in P-388 lymphocytic leukemia system and the difference in body weight was calculated at 25 mg/kg dose levels per injection.; format: functional, Mus musculus

SMILES	Survivors at day 4 (P388 [1])	Survivors at day 4 (P388 [2])	Survivors at day 4 (P388 [3])	T/C (P388 [5]; 50 mg/kg)	T/C (P388 [8]; 100 mg/kg)	Solubility [10]	T/C (P388 [5])	Weight difference (P388 [5])	Survivors at day 4 (P388 [12])	T/C (P388 [14]; 200 mg/kg)	T/C (P388 [8])	Weight difference (P388 [8])	also measured
CCOC(=O)N1C(=O)C2C3C=CC(C2C1=O)C1C2C(=O)N(C(=O)OCC)C(=O)C2C31 (stereo not drawn)	6	6	6	135% and 121%	152% and 145%	Insoluble	–	–	–	–	–	–	T/C (P388 [4]): Toxic; Weight difference (P388 [5]; 50 mg/kg): -0.6 g and -0.8 g; Survivors at day 4 (P388 [6]): 6; Survivors at day 4 (P388 [7]): 0; Weight difference (P388 [8]; 100 mg/kg): -4.6 g and -5.5 g; T/C (P388 [9]; 25 mg/kg): 124% and 116%; Weight difference (P388 [11]): -6.5 g
O=C1NC(=O)C2C1C(C(=O)O)C1C3C(=O)NC(=O)C3C1C2C(=O)O (stereo not drawn)	6	6	6	–	–	Insoluble	94%	0 g	6	92% and 91%	97%	-0.7 g	T/C (P388 [13]): 96%; Weight difference (P388 [13]): -0.2 g
CCOC(=O)N1C(=O)C2C3CCC(C2C1=O)C1C2C(=O)N(C(=O)OCC)C(=O)C2C31 (stereo not drawn)	6	6	6	127% and 115%	157% and 142%	Insoluble	–	–	–	–	–	–	Weight difference (P388 [15]; 25 mg/kg): -0.5 g and -0.7 g; T/C (P388 [4]): Toxic; Weight difference (P388 [5]; 50 mg/kg): -0.3 g and -0.4 g; Survivors at day 4 (P388 [16]): 6; Survivors at day 4 (P388 [17]): 5; T/C (P388 [14]): 222%; Weight difference (P388 [8]; 100 mg/kg): -1.2 g and -2.2 g; T/C (P388 [9]; 25 mg/kg): 111% and 104%; Weight difference (P388 [11]; 200 mg/kg): -4 g and -5.2 g
O=C1C2C3C=CC(C2C(=O)N1CO)C1C(=O)N(CO)C(=O)C31 (stereo not drawn)	6	6	6	127% and 140%	144% and 137%	–	–	–	–	160% and 152%	–	–	Weight difference (P388 [18]): -3.4 g and -4.1 g; Survivors at day 4 (P388 [6]): 6; Weight difference (P388 [19]): -3.9 g and -4 g; Solubility [20]: 0.5%; Weight difference (P388 [21]; 50 mg/kg): -2.5 g and -1.8 g; T/C (P388 [9]; 25 mg/kg): 114% and 132%
CN1CCN(CN2C(=O)C3C4C=CC(C3C2=O)C2C3C(=O)N(CN5CCN(C)CC5)C(=O)C3C42)CC1 (stereo not drawn)	–	–	–	–	–	–	–	–	–	–	–	–	T/C (P388 [22]): Toxic; T/C (P388 [23]): Toxic
CN1CCN(CN2C(=O)C3C4C=CC(C3C2=O)C2C(=O)N(CN3CCN(C)CC3)C(=O)C42)CC1 (stereo not drawn)	6	6	6	–	126% and 113%	–	108%	–	–	122% and 128%	–	–	T/C (P388 [24]): Toxic; Weight difference (P388 [18]): -3.1 g and -3.6 g; Survivors at day 4 (P388 [25]): 3; Weight difference (P388 [26]): -6.4 g; Solubility [20]: 2%; Weight difference (P388 [21]): 0 g
O=C(O)C1C2C(=O)N(CO)C(=O)C2C(C(=O)O)C2C3C(=O)N(CO)C(=O)C3C12 (stereo not drawn)	6	6	6	92% and 105%	120% and 107%	–	–	–	6	114% and 120%	–	–	T/C (P388 [27]; 400 mg/kg): 129% and 131%; Weight difference (P388 [21]; 50 mg/kg): -0.9 g and -1.2 g
CC1=CC2(C)C3C(=O)NC(=O)C3C1C1(C)C3C(=O)NC(=O)C3C21 (stereo not drawn)	6	6	6	–	–	Insoluble	108%	-0.9 g	6	–	109%	-1.5 g	T/C (P388 [27]): 101%; Weight difference (P388 [13]): -5.3 g; T/C (P388 [14]): 97%; Weight difference (P388 [11]): -1.8 g
O=C1NC(=O)C2C3C=CC(C12)C1C(=O)NC(=O)C31 (stereo not drawn)	–	–	6	–	–	Insoluble	100%	-1.1 g	–	–	97%	-2.4 g	Weight difference (P388 [15]): -0.7 g; Survivors at day 4 (P388 [16]): 6; Survivors at day 4 (P388 [17]): 5; Survivors at day 4 (P388 [28]): 5; T/C (P388 [14]): 92%; T/C (P388 [9]): 105%; Weight difference (P388 [11]): -4.3 g
CN1C(=O)C2C3C=CC(C2C1=O)C1C2C(=O)N(C)C(=O)C2C31 (stereo not drawn)	6	6	6	–	–	Insoluble	108%	-0.9 g	6	111% and 104%	111%	-0.8 g	T/C (P388 [13]): 135%; Weight difference (P388 [13]): -2 g; Weight difference (P388 [11]; 200 mg/kg): -0.8 g and -1.4 g
CC(=O)OC(C(=O)O)N1C(=O)C2C3C=CC(C2C1=O)C1C2C(=O)N(C(OC(C)=O)C(=O)O)C(=O)C2C31 (stereo not drawn)	6	6	6	–	123% and 113%	–	110%	–	–	175% and 125%	–	–	Weight difference (P388 [18]): -1.2 g and -0.5 g; Survivors at day 4 (P388 [25]): 3; T/C (P388 [29]): Toxic; T/C (P388 [15]): 103%; Weight difference (P388 [26]): -5.7 g; Weight difference (P388 [30]): 0.2 g; Survivors at day 4 (P388 [6]): 6; Weight difference (P388 [21]): -0.3 g
